Test results: ChEMBL document CHEMBL1255381, “Golgicide A reveals essential roles for GBF1 in Golgi assembly and function” (Nat Chem Biol, 2009)
The source made the active and inactive calls. No cut-off for these calls is given here.

Columns and labels:
Vero [1] = experiment: Inhibition of GBF1 in african green monkey Vero cells assessed as rapid GGA3 dispersal from trans golgi network at 10 uM after 5 mins by immunofluorescence method; format: cell-based; conditions: Chlorocebus sabaeus
Vero [2] = experiment: Inhibition of GBF1 in african green monkey Vero cells assessed as inhibition of StxB-SS retrogade transport from endosomes to TGN at 10 uM by immunofluorescence method; format: cell-based; conditions: Chlorocebus sabaeus
MDCK [3] = experiment: Effect on golgi morphology in MDCK cells at 10 uM after 1 hr by immunofluorescence method; format: functional, cell-based; conditions: Canis lupus familiaris
Summary of the method: (§1)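 MDCK cells (EMEM, 10% FCS) and Vero cells, untreated or given compound 10 μM for 1 h; fixed and immunostained for βCOP and Golgi markers; distribution compared by immunofluorescence.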

Vero [4] = experiment: Inhibition of GBF1 M832L mutant in african green monkey Vero cells assessed as effect on TGN46 localization from golgi at 100 uM by immunofluorescence method; format: cell-based; conditions: Chlorocebus sabaeus
Vero [5] = experiment: Inhibition of Arf1 in african green monkey Vero cells assessed as punctate and diffuse distribution of medial-Golgi marker giantin at 10 ug/ml after 1 hr by immunofluorescence method; format: cell-based; conditions: Chlorocebus sabaeus
Vero [6] = experiment: Effect on BIG2 distribution from golgi in african green monkey Vero cells by immunofluorescence method; format: functional, cell-based; conditions: Chlorocebus sabaeus
Vero [7] = experiment: Inhibition of GBF1-M832L mutant in african green monkey Vero cells assessed as Arf1 activation at 10 uM after 1 hr; format: cell-based; conditions: Chlorocebus sabaeus
Vero [8] = experiment: cells; format: functional, cell-based; conditions: Chlorocebus sabaeus, 0.5 h
Vero [9] = experiment: Inhibition of GBF1 in african green monkey Vero cells assessed as tsVSVG-GFP transport to plasma membrane at 10 uM by immunofluorescence method; format: cell-based; conditions: Chlorocebus sabaeus
Summary of the method: (§2)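 Vero cells co-transfected with tsVSVG-GFP (ts045) and optionally GBF1-HA WT or M832L; held 12-16 h at 42°C for ER arrest, then cycloheximide 100 µg/ml plus compound 10 µM or BFA 10 µg/ml, shifted to 32°C for various times (up to 4 h); fixed, anti-HA stained, transport imaged.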

Vero [10] = experiment: Inhibition of GBF1 in african green monkey Vero cells assessed as colocalization of tsVSVG-GFP with […] at 10 uM by immunofluorescence method; format: cell-based; conditions: Chlorocebus sabaeus
Vero [11] = experiment: Effect on BIG1 distribution from golgi in african green monkey Vero cells by immunofluorescence method; format: functional, cell-based; conditions: Chlorocebus sabaeus
Vero [12] = experiment: Inhibition of GBF1 in african green monkey Vero cells overexpressing BIG1 assessed as punctate and diffuse distribution of medial-Golgi marker giantin from golgi at 10 uM after 1 hr by immunofluorescence method; format: cell-based; conditions: Chlorocebus sabaeus
Vero [13] = experiment: Effect on transit of transferrin through endocytic and recycling pathway in african green monkey Vero cells at 10 uM after 1 hr by immunofluorescence method; format: functional, cell-based; conditions: Chlorocebus sabaeus
Vero [14] = experiment: Effect on depolymerization of actin microfilaments in african green monkey Vero cells at 10 uM after 30 mins by immunofluorescence method; format: functional, cell-based; conditions: Chlorocebus sabaeus
Summary of the method: (§3)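 Vero cells (DMEM, 10% FCS, 1% nonessential amino acids, 37°C, 5% CO2) exposed 30 min at 37°C to compound, DMSO, nocodazole or cytochalasin B; fixed and immunostained for microtubules or actin; scored by immunofluorescence microscopy.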

Vero [15] = experiment: Inhibition of GBF1-M832L mutant mediated NPY-GFP secretion in african green monkey Vero cells at 10 uM by immunofluorescence method; format: cell-based; conditions: Chlorocebus sabaeus
Vero [16] = experiment: Inhibition of GBF1 M832L in african green monkey Vero cells assessed as inhibition of StxB-SS retrogade transport from endosomes to TGN at 10 uM by immunofluorescence method; format: cell-based; conditions: Chlorocebus sabaeus
Vero [17] = experiment: Inhibition of GBF1 in african green monkey Vero cells assessed as giantin positive punctate structures in contact with Sec31-positive ER exit site at 10 uM after 1 hr by immunofluorescence method; format: cell-based; conditions: Chlorocebus sabaeus
Summary of the method: (§4)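 Vero cells given BFA 10 μg/ml or compound 10 μM for 60 min, fixed, co-stained for giantin and ER exit site marker Sec31; giantin puncta relative to ERES scored by immunofluorescence.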

Vero [18] = experiment: Inhibition of GBF1 M832L mutant in african green monkey Vero cells assessed as effect on betaCOP localization from golgi at 100 uM by immunofluorescence method; format: cell-based; conditions: Chlorocebus sabaeus
Vero [19] = experiment: Inhibition of GBF1 mediated NPY-GFP secretion in african green monkey Vero cells at 10 uM by immunofluorescence method; format: cell-based; conditions: Chlorocebus sabaeus
Vero [20] = experiment: Inhibition of GBF1 in african green monkey Vero cells assessed as punctate and diffuse distribution of medial-Golgi marker giantin […] at 10 uM after 1 hr by immunofluorescence method; format: cell-based; conditions: Chlorocebus sabaeus
Vero [21] = experiment: Inhibition of Arf1 in african green monkey Vero cells assessed as decrease in Arf1-GTP levels at 10 ug/ml after 1 hr; format: cell-based; conditions: Chlorocebus sabaeus
Summary of the method: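 Vero cells transduced with adenoviral Arf1-V5, alone or with GBF1-ML-HA; next day reseeded, then 45 min at 37°C with medium, BFA 10 µg/ml or compound 10 μM. Lysates pulled down with GGA3 VHS-GAT-GST on glutathione agarose, 30 min 4°C; Arf1-GTP by anti-V5 Western, band densitometry, duplicate experiments averaged.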

Vero [22] = experiment: Inhibition of GBF1 in african green monkey Vero cells assessed as induction of betaCOP dispersal from golgi membranes at 10 uM after 5 mins by immunofluorescence method; format: cell-based; conditions: Chlorocebus sabaeus
Vero [23] = experiment: Inhibition of GBF1 M832L mutant in african green monkey Vero cells assessed as effect on GM130 localization from golgi at 100 uM by immunofluorescence method; format: cell-based; conditions: Chlorocebus sabaeus
Vero [24] = experiment: Effect on disruption of microtubules in african green monkey Vero cells at 10 uM after 30 mins by immunofluorescence method; format: functional, cell-based; conditions: Chlorocebus sabaeus; summary of the method: as §3
Vero [25] = experiment: Inhibition of GBF1 in african green monkey Vero cells assessed as rapid AP-1 dispersal from golgi membranes at 10 uM after 5 mins by immunofluorescence method; format: cell-based; conditions: Chlorocebus sabaeus
Vero [26] = experiment: Inhibition of GBF1 in african green monkey Vero cells assessed as Arf1 activation at 10 uM after 1 hr; format: cell-based; conditions: Chlorocebus sabaeus
Vero [27] = experiment: Inhibition of Arf1 in african green monkey Vero cells assessed as giantin positive punctate structures in contact with Sec31-positive ER exit site at 10 ug/ml after 1 hr by immunofluorescence method; format: cell-based; conditions: Chlorocebus sabaeus; summary of the method: as §4
Vero [28] = experiment: Inhibition of Arf1 in african green monkey Vero cells assessed as inhibition of StxB-SS retrogade transport from endosomes to TGN at 10 ug/ml by immunofluorescence method; format: cell-based; conditions: Chlorocebus sabaeus
Vero [29] = experiment: Inhibition of GBF1 R843A mutant in african green monkey Vero cells mutant assessed as effect on change in golgi morphology at 10 uM after 1 hr by immunofluorescence method; format: cell-based; conditions: Chlorocebus sabaeus
Summary of the method: (§5)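 Vero cells transiently transfected (Lipofectamine 2000) with HA-tagged GBF1 wild type or R843A, K844A, Q845A or N846A mutant; after 36 h exposed 60 min to compound 10 μM, fixed, stained anti-HA and anti-giantin; Golgi morphology scored in expressing cells.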

Vero [30] = experiment: Inhibition of GBF1-M832L mutant in african green monkey Vero cells assessed as colocalization of tsVSVG-GFP with […] at 10 uM by immunofluorescence method; format: cell-based; conditions: Chlorocebus sabaeus
Vero [31] = experiment: Inhibition of GBF1-M832L mutant in african green monkey Vero cells assessed as tsVSVG-GFP transport to plasma membrane at 10 uM by immunofluorescence method; format: cell-based; conditions: Chlorocebus sabaeus; summary of the method: as §2
Vero [32] = experiment: Inhibition of GBF1 Q845A mutant in african green monkey Vero cells mutant assessed as effect on change in golgi morphology at 10 uM after 1 hr by immunofluorescence method; format: cell-based; conditions: Chlorocebus sabaeus; summary of the method: as §5
MDCK [33] = experiment: Induction of betaCOP distribution from golgi membranes in MDCK cells at 10 uM after 1 hr by immunofluorescence method; format: functional, cell-based; conditions: Canis lupus familiaris; summary of the method: as §1
Vero [34] = experiment: Inhibition of GBF1 N846A mutant in african green monkey Vero cells mutant assessed as effect on change in golgi morphology at 10 uM after 1 hr by immunofluorescence method; format: cell-based; conditions: Chlorocebus sabaeus; summary of the method: as §5
Vero [35] = experiment: Inhibition of GBF1 in african green monkey Vero cells overexpressing BIG1 assessed as distribution of trans-Golgi marker TGN46 from TGN at 10 uM after 1 hr by immunofluorescence method; format: cell-based; conditions: Chlorocebus sabaeus
Vero [36] = experiment: Inhibition of GBF1 in african green monkey Vero cells assessed as rapid COPI redistribution from golgi at 10 uM after 5 mins by immunofluorescence method; format: cell-based; conditions: Chlorocebus sabaeus
Vero [37] = experiment: Inhibition of GBF1 in african green monkey Vero cells assessed as colocalization with ERGIC-53 marker in ER-golgi intermediate compartment by immunofluorescence method; format: cell-based; conditions: Chlorocebus sabaeus
Vero [38] = experiment: Induction of GBF1 in african green monkey Vero cells assessed as punctate and diffuse distribution of cis-Golgi marker GM130 from TGN at 10 uM after 1 hr by immunofluorescence method; format: cell-based; conditions: Chlorocebus sabaeus
Vero [39] = experiment: Inhibition of GBF1 K844A mutant in african green monkey Vero cells mutant assessed as effect on change in golgi morphology at 10 uM after 1 hr by immunofluorescence method; format: cell-based; conditions: Chlorocebus sabaeus; summary of the method: as §5

Q: How did the inhibition (Vero [1]) turn out when Fc1cc(F)c2c(c1)[C@H]1C=CC[C@H]1C(c1cccnc1)N2 (some centres undefined) [GOLGICIDE A] was run?
A: The inhibition was “inactive”.

Q: What about the inhibition (Vero [2]) of the same molecule?
A: The inhibition was “Active”.

Q: And the Activity (MDCK [3])?
A: The Activity was “inactive”.

Q: And the inhibition (Vero [4])?
A: The inhibition was “inactive”.

Q: And the inhibition (Vero [5])?
A: The inhibition was “Active”.

Q: What about the Activity (Vero [6]) of the same molecule?
A: Its Activity is “inactive”.

Q: And the inhibition (Vero [7])?
A: Its inhibition is “inactive”.

Q: What about the IC50 (Vero [8]) of the same molecule?
A: Its IC50 is 3.3 µM.

Q: And the inhibition (Vero [9])?
A: Its inhibition is “Active”.

Q: And the inhibition (Vero [10])?
A: Its inhibition is “Active”.

Q: And the Activity (Vero [11])?
A: Its Activity is “inactive”.

Q: What about the inhibition (Vero [12]) of the same molecule?
A: The inhibition was “inactive”.

Q: What about the Activity (Vero [13]) of the same molecule?
A: The Activity was “inactive”.

Q: And the Activity (Vero [14])?
A: Its Activity is “inactive”.

Q: And the inhibition (Vero [15])?
A: Its inhibition is “inactive”.

Q: What about the inhibition (Vero [16]) of the same molecule?
A: The inhibition was “Active”.

Q: And the inhibition (Vero [17])?
A: Its inhibition is “Active”.

Q: And the inhibition (Vero [18])?
A: Its inhibition is “inactive”.

Q: What about the inhibition (Vero [19]) of the same molecule?
A: The inhibition was “Active”.

Q: And the inhibition (Vero [20])?
A: The inhibition was “Active”.

Q: What about the inhibition (Vero [21]) of the same molecule?
A: The inhibition was 75%.

Q: And the inhibition (Vero [22])?
A: The inhibition was “Active”.

Q: What about the inhibition (Vero [23]) of the same molecule?
A: Its inhibition is “inactive”.

Q: And the Activity (Vero [24])?
A: Its Activity is “inactive”.

Q: What about the inhibition (Vero [25]) of the same molecule?
A: Its inhibition is “inactive”.

Q: And the inhibition (Vero [26])?
A: The inhibition was 34%.

Q: What about the inhibition (Vero [27]) of the same molecule?
A: Its inhibition is “Active”.

Q: And the inhibition (Vero [28])?
A: The inhibition was “Active”.

Q: What about the inhibition (Vero [29]) of the same molecule?
A: The inhibition was “inactive”.

Q: And the inhibition (Vero [30])?
A: Its inhibition is “inactive”.

Q: What about the inhibition (Vero [31]) of the same molecule?
A: The inhibition was “inactive”.

Q: What about the inhibition (Vero [32]) of the same molecule?
A: The inhibition was “inactive”.

Q: What about the Activity (MDCK [33]) of the same molecule?
A: Its Activity is “inactive”.

Q: And the inhibition (Vero [34])?
A: The inhibition was “inactive”.

Q: And the inhibition (Vero [35])?
A: The inhibition was “inactive”.

Q: And the inhibition (Vero [36])?
A: The inhibition was “Active”.

Q: What about the inhibition (Vero [37]) of the same molecule?
A: Its inhibition is “Active”.

Q: What about the Activity (Vero [38]) of the same molecule?
A: Its Activity is “Active”.

Q: What about the inhibition (Vero [39]) of the same molecule?
A: The inhibition was “inactive”.
